The text below walks through data of ChEMBL document CHEMBL1148673, “Peptidomimetic C5a receptor antagonists with hydrophobic substitutions at the C-terminus: increased receptor specificity and in vivo activity” (Bioorg Med Chem Lett, 2006).

For data set [1], the target named is T1, C5a anaphylatoxin chemotactic receptor 1 (Homo sapiens, UniProt P21730).
T1 sequence (P21730 whole entry): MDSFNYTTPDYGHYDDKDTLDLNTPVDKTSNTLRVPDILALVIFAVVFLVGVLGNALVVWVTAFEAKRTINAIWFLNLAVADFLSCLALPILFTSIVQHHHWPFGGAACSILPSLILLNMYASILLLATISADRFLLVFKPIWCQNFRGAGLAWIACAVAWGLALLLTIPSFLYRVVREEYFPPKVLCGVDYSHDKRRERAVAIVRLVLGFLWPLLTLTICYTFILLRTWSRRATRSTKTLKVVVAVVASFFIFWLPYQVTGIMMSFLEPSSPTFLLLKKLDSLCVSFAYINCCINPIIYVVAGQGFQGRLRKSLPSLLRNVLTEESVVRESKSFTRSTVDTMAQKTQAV
In words: Antagonist activity at human C5aR in CD88 transfected RBL cells assessed as inhibition of C5a-induced glucosaminidase release. Type of data set: functional, cell-based. In short, it runs like this: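 Functional antagonism read as inhibition of glucosaminidase release stimulated by C5a from RBL cells transfected with CD88 (RBL+); IC50 in µM.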

Data set [2] is described as follows: Stability in human liver microsome after 1 hr. Type of data set: ADME. As to conditions: liver microsomes, read-out: Stability. In short, it runs like this:
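Compound incubated with human liver microsomes, 1 h at 37 °C; read-out is % of parent remaining.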

Data set [3] deals with J774.A1. As to the kind of experiment: Inhibition of C5a-induced chemotaxis of mouse J774A.1 cells. It is filed as functional, cell-based. In short, it runs like this:
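Mouse J774A.1 cells; chemotaxis induced by C5a, inhibition measured and IC50 (µM) determined.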

Data set [4] concerns the target CYP3A4 (Homo sapiens, UniProt P08684). In words: Inhibition of CYP3A4 at 10 uM. Type of data set: ADME.
For data set [5], the target named is T2, C5a anaphylatoxin chemotactic receptor 1 (Homo sapiens) (UniProt P21730).
T2 sequence (whole entry): T1 sequence (P21730 whole entry)
In words: Agonist activity at human C5aR in CD88 transfected RBL cells at 286 uM. Type of data set: functional, cell-based.

Data set [6] addresses T1, C5a anaphylatoxin chemotactic receptor 1. In words: Antagonist activity at human C5aR expressed in human PMN cells assessed as inhibition of glucosaminidase release. Type of data set: functional, cell-based.
For data set [7], the target named is Vasopressin V1a receptor (Homo sapiens, UniProt P37288). In words: Binding affinity to V1a receptor.
Sequence of Vasopressin V1a receptor (P37288 whole entry): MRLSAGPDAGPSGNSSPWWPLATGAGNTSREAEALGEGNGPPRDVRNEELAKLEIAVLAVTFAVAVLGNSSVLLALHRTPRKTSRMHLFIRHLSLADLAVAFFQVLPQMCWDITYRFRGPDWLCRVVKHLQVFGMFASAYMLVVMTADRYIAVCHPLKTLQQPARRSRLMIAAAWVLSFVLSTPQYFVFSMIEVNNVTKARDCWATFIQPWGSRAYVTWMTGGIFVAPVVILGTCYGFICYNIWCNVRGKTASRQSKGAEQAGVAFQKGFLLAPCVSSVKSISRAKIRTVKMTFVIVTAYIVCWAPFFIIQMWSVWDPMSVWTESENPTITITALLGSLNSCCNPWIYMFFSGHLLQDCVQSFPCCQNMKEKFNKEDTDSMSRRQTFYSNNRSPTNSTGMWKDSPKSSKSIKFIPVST
Data set [8] concerns the target T3, Substance-K receptor (Homo sapiens, UniProt P21452).
T3 sequence (P21452 whole entry): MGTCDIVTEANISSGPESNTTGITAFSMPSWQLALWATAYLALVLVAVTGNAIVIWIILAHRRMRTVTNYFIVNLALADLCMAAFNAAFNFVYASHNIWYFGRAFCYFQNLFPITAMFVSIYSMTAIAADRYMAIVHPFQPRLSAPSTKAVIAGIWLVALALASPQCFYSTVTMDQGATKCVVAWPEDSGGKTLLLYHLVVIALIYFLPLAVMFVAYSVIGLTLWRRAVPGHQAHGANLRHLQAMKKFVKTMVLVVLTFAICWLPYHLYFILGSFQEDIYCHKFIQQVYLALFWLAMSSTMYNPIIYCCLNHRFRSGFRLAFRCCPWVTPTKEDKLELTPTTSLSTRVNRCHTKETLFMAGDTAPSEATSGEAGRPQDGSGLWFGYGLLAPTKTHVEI
As to the kind of experiment: Binding affinity to NK2 receptor.

For data set [9], the target named is Nociceptin receptor (Homo sapiens, UniProt P41146). As to the kind of experiment: Binding affinity to ORL1 receptor.
Sequence of Nociceptin receptor (P41146 whole entry): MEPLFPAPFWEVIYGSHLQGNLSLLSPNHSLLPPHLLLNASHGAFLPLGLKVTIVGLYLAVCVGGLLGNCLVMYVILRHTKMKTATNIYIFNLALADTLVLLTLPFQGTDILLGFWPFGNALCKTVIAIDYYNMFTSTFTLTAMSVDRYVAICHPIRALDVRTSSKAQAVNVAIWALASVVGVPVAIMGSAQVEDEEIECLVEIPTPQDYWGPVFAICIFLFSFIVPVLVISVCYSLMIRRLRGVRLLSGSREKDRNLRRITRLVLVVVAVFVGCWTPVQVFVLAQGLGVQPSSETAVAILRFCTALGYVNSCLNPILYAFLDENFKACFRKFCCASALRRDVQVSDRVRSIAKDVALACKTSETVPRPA
For data set [10], the target named is T1, C5a anaphylatoxin chemotactic receptor 1. As to the kind of experiment: Inhibition of C5a binding to human C5aR expressed in HEK293 cells. Type of data set: cell-based.
The target of data set [11] is Melanocortin receptor 4 (Homo sapiens, UniProt P32245). In words: Binding affinity to MC4 receptor.
Sequence of Melanocortin receptor 4 (P32245 whole entry): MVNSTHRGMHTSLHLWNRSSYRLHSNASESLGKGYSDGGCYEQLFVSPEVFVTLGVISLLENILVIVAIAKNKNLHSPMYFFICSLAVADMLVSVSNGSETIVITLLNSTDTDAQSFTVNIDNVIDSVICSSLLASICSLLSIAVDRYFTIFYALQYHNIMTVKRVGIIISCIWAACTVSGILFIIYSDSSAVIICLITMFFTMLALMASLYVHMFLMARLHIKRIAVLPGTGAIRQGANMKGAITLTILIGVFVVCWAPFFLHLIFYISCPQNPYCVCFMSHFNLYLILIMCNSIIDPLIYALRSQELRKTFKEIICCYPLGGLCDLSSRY

Residues, ends and D or L forms follow the SMILES beside them. Bounds are passed on as bounds.

Sequence of CYP3A4 (P08684 whole entry): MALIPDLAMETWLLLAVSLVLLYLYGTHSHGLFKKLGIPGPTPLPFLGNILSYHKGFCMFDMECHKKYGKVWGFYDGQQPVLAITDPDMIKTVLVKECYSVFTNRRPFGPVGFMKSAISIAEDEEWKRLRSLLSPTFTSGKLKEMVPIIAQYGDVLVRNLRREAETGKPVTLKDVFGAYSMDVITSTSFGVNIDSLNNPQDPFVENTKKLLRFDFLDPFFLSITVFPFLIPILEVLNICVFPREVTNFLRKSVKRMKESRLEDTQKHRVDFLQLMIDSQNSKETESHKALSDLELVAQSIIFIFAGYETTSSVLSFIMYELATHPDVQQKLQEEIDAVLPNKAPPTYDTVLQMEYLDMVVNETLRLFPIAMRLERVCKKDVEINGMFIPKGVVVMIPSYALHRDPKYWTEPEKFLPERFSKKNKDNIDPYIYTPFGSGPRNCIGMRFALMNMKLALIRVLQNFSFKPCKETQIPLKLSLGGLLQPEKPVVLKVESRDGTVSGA

What is called IC50 is the concentration needed to halve the response being measured. In the case of `CC(=O)N[C@@H](Cc1ccccc1)C(=O)N[C@@H](CCCN)C(=O)N1CCC[C@H]1C(=O)N[C@H](CCC(C)C)C(=O)N[C@@H](Cc1csc2ccccc12)C(=O)N[C@@H](Cc1ccccc1)C(N)=O`, the IC50 in data set [1] was 27 nM. Further, the remaining at 1 h in data set [2] is 1%.

As usually defined, the inhibition is the drop in the measured response relative to a control, in per cent. With `CC(=O)N[C@@H](Cc1ccccc1)C(=O)N[C@H]1CCCNC(=O)[C@H](CCCN=C(N)N)NC(=O)[C@H](Cc2c[nH]c3ccccc23)NC(=O)[C@@H](CC2CCCCC2)NC(=O)[C@@H]2CCCN2C1=O`, the remaining at 1 h in [2] turned out to be 10%. This molecule came in with an IC50 in data set [3] of 7100 nM. Also, the inhibition at 10 µM in [4] was determined as 77%.

Molecule `CC(=O)N[C@@H](Cc1ccccc1)C(=O)N[C@@H](CCCN)C(=O)N1CCC[C@H]1C(=O)N[C@@H](CCC(C)C)C(=O)N[C@H](Cc1ccc(F)cc1)C(=O)N[C@H](Cc1ccccc1)C(N)=O` gave an Activity in data set [5] of 0%.

For `CC(=O)N[C@@H](Cc1ccccc1)C(=O)N[C@@H](CCCN)C(=O)N1CCC[C@H]1C(=O)N[C@H](CCC(C)C)C(=O)N[C@H](Cc1cccc(Cl)c1)C(=O)N[C@H](Cc1ccccc1)C(N)=O`, the Activity in data set [5] came to 1.2%.

Take `CC(=O)N[C@@H](Cc1ccccc1)C(=O)N[C@@H](CCCN)C(=O)N1CCC[C@H]1C(=O)N[C@H](CC1CCCCC1)C(=O)N[C@@H](Cc1c[nH]c2ccccc12)C(=O)N[C@@H](Cc1ccccc1)C(N)=O` (HELM PEPTIDE1{[ac].F.[Orn].P.[O=C([C@@H](CC1CCCCC1)N[*:1])[*:2]].W.F.[am]}$$$$V2.0): in data set [1], the 50% inhibitory concentration (IC50) was 31 nM. Further, in [2], the remaining at 1 h is 34%.

In data set [5], `CC(C)CC[C@H](NC(=O)[C@@H]1CCCN1C(=O)[C@H](CCCN)NC(=O)[C@H](Cc1ccccc1)NC(=O)[C@@H]1CC(=O)NC(=O)N1)C(=O)N[C@@H](Cc1ccc(F)cc1)C(=O)N[C@H](Cc1ccccc1)C(N)=O` had an Activity of 0%.

In turn, `CC(=O)N[C@@H](Cc1ccccc1)C(=O)N[C@@H](CCCN)C(=O)N1CCC[C@H]1C(=O)N[C@H](CCC(C)C)C(=O)N[C@H](Cc1csc2ccccc12)C(=O)N[C@H](Cc1ccccc1)C(N)=O` showed an Activity in [5] of 0%.

In the case of `CC(=O)N[C@@H](Cc1ccccc1)C(=O)N[C@@H](CCCN)C(=O)N1CCC[C@H]1C(=O)N[C@H](CCC(C)C)C(=O)N[C@H](Cc1c[nH]c2ccccc12)C(=O)N[C@H](Cc1ccccc1)C(N)=O`, the Activity in [5] is 0%.

As to `CC(C)CC[C@@H](NC(=O)[C@@H]1CCCN1C(=O)[C@H](CCCN)NC(=O)[C@H](Cc1ccccc1)NC(=O)[C@@H]1CC(=O)NC(=O)N1)C(=O)N[C@@H](Cc1ccc(F)cc1)C(=O)N[C@@H](Cc1ccccc1)C(N)=O`, the IC50 was 39 nM in data set [1]; 41 nM in data set [6]; 420 nM in data set [3]; 740 nM in data set [7]; 710 nM in [8]; more than 50000 nM in data set [9]. Moreover, the values for the IC50 in data set [10] and in data set [11] were 111 nM and 13000 nM, respectively. The remaining at 1 h in [2] turned out to be 80%. In [4], this molecule came in with an inhibition at 10 µM of 38%.

For `CC(=O)N[C@@H](Cc1ccccc1)C(=O)N[C@@H](CCCN)C(=O)N1CCC[C@H]1C(=O)N[C@H](CCC(C)C)C(=O)N[C@@H](Cc1ccc(F)cc1)C(=O)N[C@@H](Cc1ccccc1)C(N)=O`, the IC50 in data set [1] was 71 nM. Also, in data set [2], the remaining at 1 h was 65%.

For the molecule `CC(=O)N[C@@H](Cc1ccccc1)C(=O)N[C@@H](CCCN)C(=O)N1CCC[C@H]1C(=O)N[C@H](CCC(C)C)C(=O)N[C@H](Cc1ccc(Cl)c(Cl)c1)C(=O)N[C@H](Cc1ccccc1)C(N)=O`, in [5], the Activity stood at 7.2%.
